# ChEMBL document CHEMBL1143782, “Alpha-aminothiazole-gamma-aminobutanoic amides as potent, small molecule CCR2 receptor antagonists” (Bioorg Med Chem Lett, 2007)
# pIC50: −log10 of the molar value.
# How the values were obtained:
# Assay type in all cases: cell-based
# [1] = target: T1, C-C chemokine receptor type 2 (Homo sapiens, UniProt P41597); experiment: Displacement of [125I]MCP1 from human CCR2 expressed in monocytes
# Method in brief: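 Human CCR2 binding was read as inhibition of 125I-MCP-1 binding to monocyte cells stably transfected with CCR2. The assay was run in the presence of 0.5% BSA, using membranes of these cells.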
# Target sequence in this assay (P41597 whole entry): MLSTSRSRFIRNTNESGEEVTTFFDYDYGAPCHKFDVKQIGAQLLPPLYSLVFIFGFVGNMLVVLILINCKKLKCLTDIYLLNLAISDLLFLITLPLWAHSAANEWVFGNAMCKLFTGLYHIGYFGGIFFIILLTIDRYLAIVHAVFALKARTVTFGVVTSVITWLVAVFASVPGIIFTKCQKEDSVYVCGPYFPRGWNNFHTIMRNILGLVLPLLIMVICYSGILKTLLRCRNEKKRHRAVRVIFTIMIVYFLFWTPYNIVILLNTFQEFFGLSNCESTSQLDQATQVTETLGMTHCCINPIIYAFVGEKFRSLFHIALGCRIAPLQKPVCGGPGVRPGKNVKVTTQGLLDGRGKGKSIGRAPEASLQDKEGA
# [2] = target: C-C chemokine receptor type 2 (Mus musculus, UniProt P51683); experiment: Displacement of [125I]MCP1 from mouse CCR2 expressed in monocytes
# [3] = target: T1, C-C chemokine receptor type 2; experiment: Displacement of [125I]MCP-1 from human CCR2 expressed in monocytes 1 uM
# Target sequence in this assay (P41597 whole entry, looked up): as the sequence (P41597 whole entry) above
# Chain of C-C chemokine receptor type 2 (Mus musculus, UniProt P51683) (P51683 whole entry): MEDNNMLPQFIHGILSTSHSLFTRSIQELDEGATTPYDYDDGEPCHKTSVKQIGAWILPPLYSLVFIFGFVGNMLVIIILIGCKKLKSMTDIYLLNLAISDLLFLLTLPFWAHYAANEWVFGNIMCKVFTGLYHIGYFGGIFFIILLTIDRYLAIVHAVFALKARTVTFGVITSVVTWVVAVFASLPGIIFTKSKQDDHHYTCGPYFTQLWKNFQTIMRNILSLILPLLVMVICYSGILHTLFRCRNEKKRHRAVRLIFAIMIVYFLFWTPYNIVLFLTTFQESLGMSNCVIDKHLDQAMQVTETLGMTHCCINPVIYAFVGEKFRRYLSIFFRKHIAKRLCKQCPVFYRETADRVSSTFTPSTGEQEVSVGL
Compound,pIC50 [1],pIC50 [2],inhibition [3]
CC(C)(C)OC(=O)Nc1nc([C@@H](CCN2CCC(c3ccccc3)CC2)C(=O)NCc2cc(C(F)(F)F)cc(C(F)(F)F)c2)cs1,7.88,–,–
Cc1ccccc1N1CCN(CCC(C(=O)NCc2cc(C(F)(F)F)cc(C(F)(F)F)c2)c2csc(N)n2)CC1 (configuration not stated),6.74,–,–
CNC(=O)Nc1nc([C@@H](CCN2CCC(c3ccccc3)CC2)C(=O)NCc2cc(C(F)(F)F)cc(C(F)(F)F)c2)cs1,7.52,–,–
CC(C)(C)C(=O)Nc1nc(C(CCN2CCC(c3ccccc3)CC2)C(=O)NCc2cc(C(F)(F)F)cc(C(F)(F)F)c2)cs1 (configuration not stated),7.74,–,–
C[C@H]1CN(CCC(C(=O)NCc2cc(C(F)(F)F)cc(C(F)(F)F)c2)c2csc(NC(=O)c3cccnc3)n2)CC[C@]12C=Cc1ccccc12 (some centres not stated),7.85,6.73,–
COC(=O)Nc1nc([C@@H](CCN2CCC(c3ccccc3)CC2)C(=O)NCc2cc(C(F)(F)F)cc(C(F)(F)F)c2)cs1,–,–,85%
C[C@H]1CN(CCC(C(=O)NCc2cc(C(F)(F)F)cc(C(F)(F)F)c2)c2csc(NC(=O)Cc3ccccn3)n2)CC[C@]12C=Cc1ccccc12 (some centres not stated),7.89,7.10,–
Nc1nc(C(CCN2CCC(n3cnc4ccccc43)CC2)C(=O)NCc2cc(C(F)(F)F)cc(C(F)(F)F)c2)cs1 (configuration not stated),7.54,–,–
C[C@H]1CN(CCC(C(=O)NCc2cc(C(F)(F)F)cc(C(F)(F)F)c2)c2csc(NC(=O)Cc3cccs3)n2)CC[C@]12C=Cc1ccccc12 (some centres not stated),7.64,7.09,–
Nc1nc(C(CCN2CCCCC2)C(=O)NCc2cc(C(F)(F)F)cc(C(F)(F)F)c2)cs1 (configuration not stated),–,–,75%
Nc1nc(C(CCN2CCC(c3ccc(F)cc3)CC2)C(=O)NCc2cc(C(F)(F)F)cc(C(F)(F)F)c2)cs1 (configuration not stated),8.04,–,–
CC(=O)Nc1nc(C(CCN2CCC3(C=Cc4ccccc43)[C@@H](C)C2)C(=O)NCc2cc(C(F)(F)F)cc(C(F)(F)F)c2)cs1 (some centres not stated),8.52,–,–
CC(=O)Nc1nc([C@@H](CCN2CCC(c3ccccc3)CC2)C(=O)NCc2cc(C(F)(F)F)cc(C(F)(F)F)c2)cs1,7.38,–,–

# Further compounds by rising pIC50 [1], results first:
pIC50 [1],pIC50 [2],inhibition [3],Compound
8.14,–,–,Nc1nc(C(CCN2CCC3(C=Cc4ccccc43)CC2)C(=O)NCc2cc(C(F)(F)F)cc(C(F)(F)F)c2)cs1 (configuration not stated)
8.19,–,–,CC(=O)Nc1nc([C@@H](CCN2CCC3(C=Cc4ccccc43)CC2)C(=O)NCc2cc(C(F)(F)F)cc(C(F)(F)F)c2)cs1
8.24,–,–,CNC(=O)Nc1nc([C@@H](CCN2CCC3(C=Cc4ccccc43)CC2)C(=O)NCc2cc(C(F)(F)F)cc(C(F)(F)F)c2)cs1
8.46,–,–,COC(=O)Nc1nc([C@H](CCN2CCC(c3ccccc3)CC2)C(=O)NCc2cc(C(F)(F)F)cc(C(F)(F)F)c2)cs1
8.46,–,–,CCC(=O)Nc1nc(C(CCN2CCC(c3ccccc3)CC2)C(=O)NCc2cc(C(F)(F)F)cc(C(F)(F)F)c2)cs1 (configuration not stated)
8.52,–,–,CC(=O)Nc1nc(C(CCN2CCC(n3cnc4ccccc43)CC2)C(=O)NCc2cc(C(F)(F)F)cc(C(F)(F)F)c2)cs1 (configuration not stated)
8.59,–,–,COC(=O)Nc1nc(C(CCN2CCC(c3ccccc3)CC2)C(=O)NCc2cc(C(F)(F)F)cc(C(F)(F)F)c2)cs1 (configuration not stated)
8.74,–,–,CC(=O)Nc1nc(C(CCN2CCC(c3ccc(F)cc3)CC2)C(=O)NCc2cc(C(F)(F)F)cc(C(F)(F)F)c2)cs1 (configuration not stated)
8.89,–,–,N=C(N)Nc1nc(C(CCN2CCC(c3ccccc3)CC2)C(=O)NCc2cc(C(F)(F)F)cc(C(F)(F)F)c2)cs1 (configuration not stated)
9.10,–,–,CNC(=O)Nc1nc([C@H](CCN2CCC3(C=Cc4ccccc43)CC2)C(=O)NCc2cc(C(F)(F)F)cc(C(F)(F)F)c2)cs1
9.37,–,–,CNC(=O)Nc1nc([C@H](CCN2CCC(c3ccccc3)CC2)C(=O)NCc2cc(C(F)(F)F)cc(C(F)(F)F)c2)cs1
